Screening data from PubChem BioAssay.
RBBP9 inhibitor = blocks human serine hydrolase RBBP9; recombinant RBBP9, FP-Rh probe fluorescence polarization; 220,000 tested, 0.2% active; inhibition, % at 7.94 µM; O75884;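 active means inhibition above the campaign mean of all tested compounds plus 3 SD, cut at about 14% in these data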
Target sequence (O75884 whole entry, looked up): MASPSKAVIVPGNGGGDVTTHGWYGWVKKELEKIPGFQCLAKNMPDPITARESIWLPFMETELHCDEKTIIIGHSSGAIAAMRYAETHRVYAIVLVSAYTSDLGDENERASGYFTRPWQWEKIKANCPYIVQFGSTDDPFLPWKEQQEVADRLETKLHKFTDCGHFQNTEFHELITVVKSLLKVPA
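System: RBBP9 protein | Quantity: 2.5 µM RBBP9 dispensing solution, before mixing | Reagent: FP-Rh probe, 375 nM dispensing solution | Timing: Enzyme-compound preincubation 30 min, then probe labeling 45 min, 25 °C | Measured by: Fluorescence polarization | Read-out: % inhibition | Replication: One well per compound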
PP1 counter = counter-screen for PP5 inhibitors: inhibitors of human PP1-alpha. purified PP1alpha, OMFP fluorescence. inhibition, % at 6.7 µM. 320,000 tested, 0.9% active;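 active means inhibition above the mean inhibition of all tested compounds plus 3 SD, computed separately for each screening campaign, cut at about 15% in these data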
PP5 inh = blocks human protein phosphatase 5 activity. inhibition, % at 6.7 µM. purified PP5c, OMFP substrate fluorescence. P53041. 320,000 tested, 0.18% active;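 active means inhibition above the campaign's mean inhibition across all tested compounds plus 3 SD, cut at about 9.5% in these data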
Target sequence (P53041 whole entry, looked up): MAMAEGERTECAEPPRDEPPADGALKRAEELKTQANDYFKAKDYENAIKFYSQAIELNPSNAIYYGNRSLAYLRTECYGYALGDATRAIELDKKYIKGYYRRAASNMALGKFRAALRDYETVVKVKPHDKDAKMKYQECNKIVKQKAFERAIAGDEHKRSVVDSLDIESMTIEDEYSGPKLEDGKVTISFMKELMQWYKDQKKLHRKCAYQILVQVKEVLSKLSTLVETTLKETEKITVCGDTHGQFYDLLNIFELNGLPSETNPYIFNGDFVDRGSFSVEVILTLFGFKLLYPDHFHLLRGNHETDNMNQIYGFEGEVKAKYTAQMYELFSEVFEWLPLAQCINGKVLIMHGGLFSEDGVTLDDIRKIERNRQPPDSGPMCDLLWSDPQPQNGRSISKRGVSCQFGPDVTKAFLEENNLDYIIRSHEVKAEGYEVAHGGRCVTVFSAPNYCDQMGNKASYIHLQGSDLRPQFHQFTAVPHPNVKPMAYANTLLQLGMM
Hsp70 act = switches on Hsp70 transcription | HeLa Hsp70 promoter luciferase reporter, luminescence; scaled: vehicle 0, proteasome-inhibitor control 100% | activation, % at 10 µM | 200,000 tested, 0.04% active | AID 1203;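 active means activation above the mean across all tested compounds plus 3 SD, cutoff set per campaign, cut at about 5.5% in these data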
PKD1 inh = inhibitors of human PKD1 kinase | AID 797 | Q15139 | PKD1 kinase fluorescence polarization assay | 200,000 tested, 0.056% active | inhibition, % (no concentration beside the values); in the data active means inhibition above about 50%
p97 inhibitor = human p97 ATPase inhibition; P55072; recombinant p97 ATPase, Kinase-Glo ATP luminescence, 3 h; inhibition, % at 8 µM; 220,000 tested, 0.42% active; AID 1481; in the data active means inhibition above about 15%
p97 confirm = human p97 ATPase inhibition, confirmation. AID 1517. shares compounds with p97 inhibitor. inhibition, % at 8 µM. recombinant p97 ATPase, Kinase-Glo ATP luminescence. 760 tested, 44% active;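 active means percent inhibition of p97 ATPase above a set limit, the primary screen's mean plus 3 SD, cut at about 15% in these data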
Large screens that a line does not name were inactive (follow-up assays come after a bar, where shown). In the library only some 1.5% were active in any assay of this set; here they are far more common.

COc1ccc(NC(=O)C2CCCN(S(=O)(=O)c3ccc4c(c3)CCCN4C(C)=O)C2)cc1Cl (stereo unspecified)	none (no result: RBBP9 inhibitor, Hsp70 act, PKD1 inh, p97 inhibitor)
COc1ccc(NC(=O)COC(=O)CCCc2c[nH]c3ccccc23)cc1	none
Cc1occc1-c1nnc(SCC(=O)c2c[nH]c3ccccc23)n1C	p97 inhibitor 18 | p97 confirm 29
Cn1c(CN2CCOCC2)nc2cc(NC(=O)COc3ccc([N+](=O)[O-])cc3)ccc21	none
Cc1ccc(/C(O)=C2\C(=O)C(=O)N(c3cc(C)on3)C2c2cccc(Br)c2)cc1 (stereo unspecified)	none
O=C(CCl)Nc1cc(-c2ccccc2)nn1-c1ccccc1	p97 inhibitor 20 | p97 confirm 32
CC(=O)c1ccc2cccc3c2c1N=CN3C	p97 inhibitor 31.7 | p97 confirm inactive
CCOc1ccc(N2C(=O)S/C(=C\c3ccc(O)c(OC)c3)C2=O)cc1	none (no result: Hsp70 act, PKD1 inh)
C=C1C2(C(=O)Nc3nccs3)CCC(C2)C1(C)C (stereo unspecified)	p97 inhibitor 37 | p97 confirm inactive
COc1cc(/C=C2/SC(=Nc3ccc(O)cc3)NC2=O)cc(OC)c1O	p97 inhibitor 26 | p97 confirm 20
Cc1ccc(C(=O)NC2CC3CCC(C2)N3C)cc1 (stereo unspecified)	none (no result: RBBP9 inhibitor, Hsp70 act, PKD1 inh, p97 inhibitor)
CCC(CNc1cc(OC)cc2cccnc12)NC1CCCCC1 (stereo unspecified)	p97 inhibitor 24 (no result: Hsp70 act, PKD1 inh) | p97 confirm inactive
O=C(NCCCCc1ccccc1)c1ccccc1Cl	none
COc1cccc(N2CCN(C(=O)CC(NC(=O)c3ccccc3)c3ccccc3)CC2)c1 (stereo unspecified)	none (no result: RBBP9 inhibitor, Hsp70 act, PKD1 inh, p97 inhibitor)
Nc1c(N2CCCC2)cc(Cl)c2nonc12	p97 inhibitor 32 | p97 confirm 20
Cc1cc(OC(=O)c2ccc(S(=O)(=O)N3CCCCC3)cc2)c([N+](=O)[O-])c(=O)[nH]1	p97 inhibitor 15.3 | p97 confirm inactive
N#C/C(=C\c1ccc([N+](=O)[O-])o1)c1nc2ccccc2[nH]1	p97 inhibitor 20.9 | p97 confirm 36.1
O=C(CCCN1C(=O)c2cccc3cccc(c23)C1=O)Nc1nccs1	none (no result: Hsp70 act, PKD1 inh)
COc1ccccc1C(=O)NCC(=O)N/N=C/c1ccncc1	p97 inhibitor 16.2 | p97 confirm inactive
COC(=O)c1ccccc1Sc1snnc1C	none
COc1ccc(-c2nc(-c3ccc(NC(=O)c4ccc(Br)o4)cc3)no2)cc1OC	p97 inhibitor 17 | p97 confirm inactive
COc1cc(NCCCC(C)N)c2ncccc2c1 (stereo unspecified)	p97 inhibitor 15 (no result: PP1 counter, PP5 inh) | p97 confirm inactive
Cc1ccc(-c2cc(NC(=O)CCl)n(-c3ccccc3)n2)cc1	p97 inhibitor 24 | p97 confirm 25
Nc1ccc(N2CCCCC2)cc1N1CCCCC1	none
O=C(Nc1cccc(NC(=O)c2cccs2)c1)c1ccc([N+](=O)[O-])o1	p97 inhibitor 18 (no result: Hsp70 act, PKD1 inh) | p97 confirm 25
CC(C)CN(C(=O)COC(=O)C(C)N1C(=O)c2ccccc2C1=O)c1c(N)n(Cc2ccccc2)c(=O)[nH]c1=O (stereo unspecified)	none (no result: RBBP9 inhibitor, Hsp70 act, PKD1 inh, p97 inhibitor)
CC1=NN(c2ccccc2)C(=O)/C1=C/N(C)C	none (no result: Hsp70 act, PKD1 inh)
O=C(C[n+]1cc(-c2ccc(Cl)cc2)n2c1CCCCC2)c1ccccc1	none (no result: Hsp70 act, PKD1 inh)
Cc1nnc(N/N=C\c2ccc(-c3ccccc3[N+](=O)[O-])o2)n1N	p97 inhibitor 17.2 | p97 confirm inactive
COC(=O)c1sc(-c2ccc(Cl)cc2)cc1NC(=O)/C=C/C(=O)O	p97 inhibitor 18 (no result: Hsp70 act, PKD1 inh) | p97 confirm 18
CCCCC[C@H](O)/C=C/[C@@H]1[C@@H](C/C=C\CCCC(=O)O)[C@@H](O)C[C@H]1O	none
N#CC1=C(SCC(=O)Nc2ccc(C(=O)O)cc2)NC(=O)CC1c1ccco1 (stereo unspecified)	p97 inhibitor 17 (no result: Hsp70 act, PKD1 inh) | p97 confirm inactive
Oc1ccc2ccccc2c1C=NC12CN3CCN(CN(C3)C1)C2	p97 inhibitor 20 | p97 confirm 21
O=C(NCC1CCCC(CNC(=O)N2CCc3ccccc32)C1)N1CCc2ccccc21 (stereo unspecified)	none
COc1ccc([N+](=O)[O-])c(S(=O)(=O)c2ccccc2)n1	p97 inhibitor 15.0 (no result: Hsp70 act, PKD1 inh) | p97 confirm 17.2
NC1=NC2(CCCCC2)N(c2cccc(Cl)c2)C(N)=N1	p97 inhibitor 25 | p97 confirm inactive
COC(=O)c1cc(S(=O)(=O)N2CCCCC2)c[nH]1	none (no result: RBBP9 inhibitor, Hsp70 act, PKD1 inh, p97 inhibitor)
CC(=O)c1ccc(NC(=O)CSc2nnc(NC(=O)c3ccco3)s2)cc1	none (no result: RBBP9 inhibitor, Hsp70 act, PKD1 inh, p97 inhibitor)
Cn1nc(-c2ccccn2)nc2c(=O)n(C)c(=O)nc1-2	PP1 counter 40.8, PP5 inh 16.5, p97 inhibitor 34.0 (no result: Hsp70 act, PKD1 inh) | p97 confirm 33.3
CC(NC(=O)CC(c1ccccc1)c1cc(Cl)ccc1O)c1ccccc1 (stereo unspecified)	p97 inhibitor 15 | p97 confirm inactive
Cc1ccc(NC(=O)CSC2=C(C#N)C(c3ccco3)C3=C(CCCC3=O)N2)cc1 (stereo unspecified)	none
Cc1cccc(C(C(=O)NC2CCCCC2)N(C(=O)c2csnn2)C2CC2)c1 (stereo unspecified)	none (no result: RBBP9 inhibitor, Hsp70 act, PKD1 inh, p97 inhibitor)
O=C(Nc1ccc(Cl)cn1)C1C(c2ccccc2)C1(Cl)Cl (stereo unspecified)	p97 inhibitor 17 | p97 confirm 23
Cc1ccc(/C=C2/SC(=O)NC2=S)o1	p97 inhibitor 25.8 (no result: PP1 counter, PP5 inh) | p97 confirm inactive
Cc1cc(=O)[nH]c2ccc(Cl)cc12	p97 inhibitor 15.7 | p97 confirm inactive
COc1cccc(CNC(=O)C(=O)NCC2CCCN2S(=O)(=O)c2cc(C)ccc2C)c1 (stereo unspecified)	none (no result: RBBP9 inhibitor, Hsp70 act, PKD1 inh, p97 inhibitor)
CCOC(=O)C1Cc2ccccc2CN1 (stereo unspecified)	p97 inhibitor 15 | p97 confirm inactive
Cc1ccc(S(=O)(=O)N2CCN(C(=O)c3cc(S(=O)(=O)N(C)C)ccc3N3CCCC3)CC2)cc1	none (no result: RBBP9 inhibitor, Hsp70 act, PKD1 inh, p97 inhibitor)
CCc1cc(SC#N)cc(CC)c1NC(=O)CCl	none
O=C(Nc1nccs1)C1(c2ccc(Cl)cc2)CC1	none
C/C(=N/NC(=O)CNC(=O)COc1cccc(C)c1)c1ccc(Cl)cc1	none (no result: RBBP9 inhibitor, Hsp70 act, PKD1 inh, p97 inhibitor)
O=C(NCc1ccco1)c1sc(=S)n2c1[nH]c(=O)c1ccccc12	p97 inhibitor 15.3 | p97 confirm 24.9
COc1cccc(C(=O)CC(C#N)c2ccc(F)cc2)c1 (stereo unspecified)	none (no result: RBBP9 inhibitor, Hsp70 act, PKD1 inh, p97 inhibitor)
COc1cccc(-n2c(SCc3cc(=O)oc4cc(O)c(O)cc34)nc3ccccc3c2=O)c1	p97 inhibitor 40 | p97 confirm 40
Cc1cccc(C2c3[nH]c4ccccc4c3CCN2C(=O)c2ccc(=O)[nH]c2)n1 (stereo unspecified)	p97 inhibitor 17 | p97 confirm inactive
CCCCCNC(=O)c1cc(S(=O)(=O)N2CCCC2)ccc1F	none
O=C(Nc1ccc(Nc2ccncc2)cc1)c1ccc(Nc2ccnc3ccc([N+](=O)[O-])cc23)cc1	p97 inhibitor 34 (no result: PP1 counter, PP5 inh, Hsp70 act, PKD1 inh) | p97 confirm 24
CSc1c(CC(=O)NCCO)n(C)c2ccccc12	p97 inhibitor 17 | p97 confirm inactive
Cn1cnnc1SCC(=O)Nc1cc(S(=O)(=O)N2CCCCC2)ccc1Cl	none (no result: Hsp70 act, PKD1 inh)
Cc1ccc(OCC(=O)Nc2cccc(S(=O)(=O)N3CCCCCC3)c2)cc1C	none (no result: RBBP9 inhibitor, Hsp70 act, PKD1 inh, p97 inhibitor)
COc1ccc(-c2cn3cccnc3n2)cc1F	none
